Data from ChEMBL document CHEMBL1132793, “Chiral synthesis and pharmacological evaluation of NPS 1407: a potent, stereoselective NMDA receptor antagonist” (Bioorg Med Chem Lett, 2000).

Columns and labels:
Mus musculus [1] = assay: Relative anticonvulsant potency in frings mice by peroral administration expressed as effective dose; type: functional; details: po
Mus musculus [2] = assay: Relative anticonvulsant potency in frings mice by intraperitoneal administration expressed as effective dose; type: functional; details: ip
In short: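 Frings audiogenic seizure-susceptible mice of both sexes (18–25 g), in groups of eight, given varying ip doses. At the time of peak effect, each mouse was exposed to a 110 dB (11 kHz) sound for 20 s and observed for 25 s. Absence of hindlimb tonic extension counted as protection. ED50 by probit analysis.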

Mus musculus [3] = assay: Lethality in mice following 30 mg/kg/day ip dose; 4/7; type: ADME, organism-based; design: route intraperitoneal; details: in vivo
Glutamate NMDA receptor [4] = assay: The compound was tested in vitro for the inhibition of N-methyl-D-aspartate glutamate receptor in rat cerebellar granule cells (RCGCs).
In short: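 Cultured rat cerebellar granule cells; cytosolic calcium rise stimulated by NMDA (50 µM) plus glycine (1 µM). Multiple cumulative concentration–response curves with at least five concentrations per test substance; IC50 by logit analysis.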

Glutamate NMDA receptor [5] = assay: The compound was tested in vitro for the displacement of the radioligand (+)-[3H]-MK-801 from synaptic plasma membranes from rat cortex against N-methyl-D-aspartate glutamate receptor; type: cell-free
Mus musculus [6] = assay: Lethality in mice following 60 mg/kg/day ip dose; 8/8; type: ADME, organism-based; design: route intraperitoneal; details: in vivo
[7] = Relative anticonvulsant potency in frings mice by peroral administration expressed as toxic dose; type: ADME, organism-based; details: mouse, in vivo, po

SMILES | ED50 (Mus musculus [1]) | ED50 (Mus musculus [2]) | Lethality (Mus musculus [3]) | IC50 (Glutamate NMDA receptor [4]) | IC50 (Glutamate NMDA receptor [5]) | Lethality (Mus musculus [6]) | TD50 [7]
NCCC(c1cccc(F)c1)c1cccc(F)c1 | 9.7 mg/kg | 2.1 mg/kg | – | – | – | – | –
CC(N)CC(c1cccc(F)c1)c1cccc(F)c1 (configuration not stated) | 5.1 mg/kg | 4.9 mg/kg | Lethal | 145 nM | 1040 nM | Lethal | 18.3 mg/kg
C[C@H](N)CC(c1cccc(F)c1)c1cccc(F)c1 | 7.3 mg/kg | 2.7 mg/kg | – | 89 nM | 762 nM | – | 18.6 mg/kg
C[C@@H](N)CC(c1cccc(F)c1)c1cccc(F)c1 | – | 9.1 mg/kg | – | 1110 nM | 4500 nM | – | –
